Measurements published in ChEMBL document CHEMBL4257503, “N-Acetyl-3-aminopyrazoles block the non-canonical NF-kB cascade by selectively inhibiting NIK” (Medchemcomm, 2018).
Activity calls are given as the source filed them. No cut-off for these calls is given here.

Tests used:
[1] = biological target: Serine/threonine-protein kinase Chk2 (Homo sapiens, UniProt O96017); assay: Inhibition of CHK2 (unknown origin)
[2] = biological target: Dual specificity protein kinase CLK1 (Homo sapiens, UniProt P49759); assay: Inhibition of CLK1 (unknown origin)
[3] = biological target: Mitogen-activated protein kinase 1 (Homo sapiens, UniProt P28482); assay: Inhibition of ERK2 (unknown origin)
[4] = test system: Mitogen-activated protein kinase kinase kinase 14 (Homo sapiens), Q99558 [S549D]; assay: Inhibition of human NIK kinase domain S549D mutant
[5] = biological target: Serine/threonine-protein kinase 4 (Homo sapiens, UniProt Q13043); assay: Inhibition of MST1 (unknown origin)
[6] = biological target: Fibroblast growth factor receptor 1 (Homo sapiens, UniProt P11362); assay: Inhibition of wild-type FGFR1 (unknown origin)
Mus musculus = species: Mus musculus; assay: Inhibition of mouse NIK kinase domain V480L mutant
[7] = biological target: Serine/threonine-protein kinase PLK1 (Homo sapiens, UniProt P53350); assay: Inhibition of PLK1 (unknown origin)
[8] = biological target: Proto-oncogene tyrosine-protein kinase Src (Homo sapiens, UniProt P12931); assay: Inhibition of GST/His-tagged SRC (unknown origin)
[9] = biological target: Tyrosine-protein kinase CSK (Homo sapiens, UniProt P41240); assay: Inhibition of CSK (unknown origin)
[10] = biological target: Calcium/calmodulin-dependent protein kinase kinase 1 (Homo sapiens, UniProt Q8N5S9); assay: Inhibition of CAMKK1 (unknown origin)
[11] = biological target: Serine/threonine-protein kinase tousled-like 1 (Homo sapiens, UniProt Q9UKI8); assay: Inhibition of TLK1 (unknown origin)
Homo sapiens = species: Homo sapiens; assay: Inhibition of NFkappaB activation in human SKBR3 cells at 100 uM after 6 hrs by dual luciferase reporter gene assay relative to control; assay type: cell-based
How it was run: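 Cells were nucleofected with the pGL4.32 NF-κB-RE firefly luciferase and pGL4.74 TK-Renilla plasmids (3 µg, 10:1 ratio) and cultured for 24 h at 37 °C. Compound (10, 25, 50 or 100 µM) was then added for 6 h. Firefly luminescence was normalised to Renilla from the same sample and expressed as % of vehicle control. Means ± SD of three independent experiments.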

[12] = biological target: T1, Inhibitor of nuclear factor kappa-B kinase subunit beta (Homo sapiens, UniProt O14920); assay: Inhibition of recombinant human full-length N-terminal GST-fused/His6-tagged IKKbeta (M1 to S756 residues) expressed in Sf9 insect cells using ERLLDDRHDSGLDSMKDEE peptide as substrate measured after 60 mins by ADP-Glo kinase assay
T1 sequence (O14920 whole entry): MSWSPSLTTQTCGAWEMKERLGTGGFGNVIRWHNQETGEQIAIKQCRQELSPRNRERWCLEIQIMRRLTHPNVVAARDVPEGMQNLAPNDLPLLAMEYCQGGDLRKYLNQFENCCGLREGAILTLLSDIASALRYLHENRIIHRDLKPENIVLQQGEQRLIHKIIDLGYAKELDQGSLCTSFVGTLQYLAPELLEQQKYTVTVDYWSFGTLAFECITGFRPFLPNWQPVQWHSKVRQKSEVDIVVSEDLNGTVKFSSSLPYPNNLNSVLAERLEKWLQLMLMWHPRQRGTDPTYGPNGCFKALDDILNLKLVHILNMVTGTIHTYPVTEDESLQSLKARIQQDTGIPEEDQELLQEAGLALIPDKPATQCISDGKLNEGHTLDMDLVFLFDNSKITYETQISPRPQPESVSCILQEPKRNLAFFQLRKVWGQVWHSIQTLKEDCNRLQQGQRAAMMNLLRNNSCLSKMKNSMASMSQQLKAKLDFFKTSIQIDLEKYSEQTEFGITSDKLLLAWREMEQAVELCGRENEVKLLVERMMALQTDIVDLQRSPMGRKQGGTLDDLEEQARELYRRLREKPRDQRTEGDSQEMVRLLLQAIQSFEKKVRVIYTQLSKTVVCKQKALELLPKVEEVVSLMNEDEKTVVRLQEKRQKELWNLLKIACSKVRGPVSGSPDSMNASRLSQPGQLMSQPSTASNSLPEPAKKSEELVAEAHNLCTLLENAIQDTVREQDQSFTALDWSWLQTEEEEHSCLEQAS

[13] = biological target: 3-phosphoinositide-dependent protein kinase 1 (Homo sapiens, UniProt O15530); assay: Inhibition of PDK1 (unknown origin)
[14] = biological target: Tyrosine-protein kinase SYK (Homo sapiens, UniProt P43405); assay: Inhibition of SYK (unknown origin)
[15] = Stability in human liver microsomes at 1 uM in presence of NADPH cofactor; assay type: ADME, microsome; details: read-out: Stability
[16] = biological target: Receptor-type tyrosine-protein kinase FLT3 (Homo sapiens, UniProt P36888); assay: Inhibition of wild-type FLT3 (unknown origin)
[17] = biological target: Mitogen-activated protein kinase kinase kinase 11 (Homo sapiens, UniProt Q16584); assay: Inhibition of MAP3K11 (unknown origin)
[18] = Octanol/phosphate buffered saline partition coefficient, log D of the compound at pH 7.4; assay type: physicochemical

Sequence of Proto-oncogene tyrosine-protein kinase Src (P12931 2-536 limits assumed): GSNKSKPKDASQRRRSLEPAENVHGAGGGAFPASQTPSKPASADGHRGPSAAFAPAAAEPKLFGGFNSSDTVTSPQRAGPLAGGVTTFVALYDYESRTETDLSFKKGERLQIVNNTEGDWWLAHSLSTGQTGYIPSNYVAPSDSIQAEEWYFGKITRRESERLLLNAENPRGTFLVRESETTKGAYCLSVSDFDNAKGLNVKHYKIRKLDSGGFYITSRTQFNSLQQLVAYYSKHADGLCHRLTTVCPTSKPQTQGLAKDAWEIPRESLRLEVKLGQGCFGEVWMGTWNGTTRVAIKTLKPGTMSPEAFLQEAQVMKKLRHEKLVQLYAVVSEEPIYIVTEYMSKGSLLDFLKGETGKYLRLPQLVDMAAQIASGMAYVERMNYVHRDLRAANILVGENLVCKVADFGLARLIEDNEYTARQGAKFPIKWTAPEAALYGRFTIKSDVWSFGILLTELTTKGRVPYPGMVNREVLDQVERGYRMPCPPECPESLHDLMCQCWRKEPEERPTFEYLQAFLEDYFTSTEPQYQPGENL
Sequence of Dual specificity protein kinase CLK1 (P49759 whole entry): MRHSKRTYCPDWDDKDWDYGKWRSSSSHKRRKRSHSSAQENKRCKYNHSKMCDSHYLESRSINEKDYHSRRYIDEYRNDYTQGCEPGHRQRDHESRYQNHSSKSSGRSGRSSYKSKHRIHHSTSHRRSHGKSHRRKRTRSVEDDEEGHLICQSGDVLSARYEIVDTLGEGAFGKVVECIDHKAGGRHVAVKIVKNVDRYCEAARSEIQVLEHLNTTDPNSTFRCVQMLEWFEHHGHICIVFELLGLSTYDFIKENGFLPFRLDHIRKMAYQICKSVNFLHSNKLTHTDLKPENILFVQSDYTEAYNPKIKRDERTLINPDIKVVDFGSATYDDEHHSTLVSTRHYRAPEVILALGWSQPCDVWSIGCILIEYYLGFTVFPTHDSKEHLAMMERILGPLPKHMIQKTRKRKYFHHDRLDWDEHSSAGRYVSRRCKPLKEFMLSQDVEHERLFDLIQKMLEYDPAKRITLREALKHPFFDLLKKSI
Sequence of Mitogen-activated protein kinase kinase kinase 11 (Q16584 whole entry): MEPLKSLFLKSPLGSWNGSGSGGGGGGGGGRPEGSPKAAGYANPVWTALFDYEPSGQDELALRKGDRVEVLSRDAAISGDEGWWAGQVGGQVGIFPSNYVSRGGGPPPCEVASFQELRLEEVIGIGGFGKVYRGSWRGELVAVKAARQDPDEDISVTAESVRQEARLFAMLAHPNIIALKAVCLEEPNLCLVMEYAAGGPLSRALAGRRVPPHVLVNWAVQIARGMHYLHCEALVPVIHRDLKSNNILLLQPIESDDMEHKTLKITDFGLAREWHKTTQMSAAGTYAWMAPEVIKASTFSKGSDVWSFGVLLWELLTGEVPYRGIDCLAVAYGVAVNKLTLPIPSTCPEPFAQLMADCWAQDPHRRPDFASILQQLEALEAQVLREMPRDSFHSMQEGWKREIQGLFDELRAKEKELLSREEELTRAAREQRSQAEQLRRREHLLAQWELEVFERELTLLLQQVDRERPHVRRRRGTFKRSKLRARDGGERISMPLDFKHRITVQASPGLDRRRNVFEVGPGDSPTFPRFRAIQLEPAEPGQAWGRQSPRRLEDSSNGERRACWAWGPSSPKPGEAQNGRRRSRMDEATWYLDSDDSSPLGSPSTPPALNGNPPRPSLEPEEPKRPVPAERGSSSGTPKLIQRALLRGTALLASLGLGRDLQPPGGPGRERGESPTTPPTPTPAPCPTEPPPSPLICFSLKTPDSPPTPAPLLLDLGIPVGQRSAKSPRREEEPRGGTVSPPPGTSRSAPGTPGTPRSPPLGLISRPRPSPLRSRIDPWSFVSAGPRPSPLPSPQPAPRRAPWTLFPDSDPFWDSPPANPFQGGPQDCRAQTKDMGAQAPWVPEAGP
Sequence of Serine/threonine-protein kinase 4 (Q13043 whole entry): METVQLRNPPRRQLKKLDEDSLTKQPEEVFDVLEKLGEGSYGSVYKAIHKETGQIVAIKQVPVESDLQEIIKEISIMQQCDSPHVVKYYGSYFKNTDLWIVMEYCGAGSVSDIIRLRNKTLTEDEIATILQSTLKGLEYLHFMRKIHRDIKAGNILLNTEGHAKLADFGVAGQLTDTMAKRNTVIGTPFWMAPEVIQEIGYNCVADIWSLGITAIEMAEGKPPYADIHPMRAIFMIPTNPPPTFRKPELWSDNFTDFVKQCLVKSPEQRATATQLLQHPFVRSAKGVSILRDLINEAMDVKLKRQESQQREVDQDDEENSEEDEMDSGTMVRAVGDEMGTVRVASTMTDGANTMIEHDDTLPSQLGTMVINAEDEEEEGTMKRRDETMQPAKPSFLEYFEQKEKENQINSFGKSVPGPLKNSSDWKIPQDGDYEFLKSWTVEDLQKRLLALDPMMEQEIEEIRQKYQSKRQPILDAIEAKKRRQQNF
Sequence of Fibroblast growth factor receptor 1 (P11362 whole entry, the tested form may be a part): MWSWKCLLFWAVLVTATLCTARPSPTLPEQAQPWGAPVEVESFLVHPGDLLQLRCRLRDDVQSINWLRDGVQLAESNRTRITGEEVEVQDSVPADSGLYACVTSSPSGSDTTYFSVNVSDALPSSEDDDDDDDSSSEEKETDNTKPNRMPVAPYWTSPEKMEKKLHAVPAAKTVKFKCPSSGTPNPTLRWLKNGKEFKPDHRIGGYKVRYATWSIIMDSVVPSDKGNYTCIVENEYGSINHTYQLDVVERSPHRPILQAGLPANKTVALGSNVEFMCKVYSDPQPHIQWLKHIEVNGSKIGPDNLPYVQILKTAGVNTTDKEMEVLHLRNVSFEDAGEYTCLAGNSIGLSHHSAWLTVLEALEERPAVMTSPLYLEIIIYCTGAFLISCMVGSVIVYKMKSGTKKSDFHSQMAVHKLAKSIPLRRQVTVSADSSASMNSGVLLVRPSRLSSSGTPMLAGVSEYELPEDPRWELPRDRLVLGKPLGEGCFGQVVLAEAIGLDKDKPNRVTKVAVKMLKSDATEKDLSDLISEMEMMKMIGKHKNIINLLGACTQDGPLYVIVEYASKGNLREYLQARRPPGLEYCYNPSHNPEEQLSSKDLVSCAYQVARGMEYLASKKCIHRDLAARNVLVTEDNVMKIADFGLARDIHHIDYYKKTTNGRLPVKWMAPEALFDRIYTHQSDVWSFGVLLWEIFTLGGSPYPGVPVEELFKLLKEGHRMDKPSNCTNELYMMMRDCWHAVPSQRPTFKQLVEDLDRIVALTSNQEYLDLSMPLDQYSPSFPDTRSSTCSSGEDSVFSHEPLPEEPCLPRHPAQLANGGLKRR
Sequence of Receptor-type tyrosine-protein kinase FLT3 (P36888 whole entry): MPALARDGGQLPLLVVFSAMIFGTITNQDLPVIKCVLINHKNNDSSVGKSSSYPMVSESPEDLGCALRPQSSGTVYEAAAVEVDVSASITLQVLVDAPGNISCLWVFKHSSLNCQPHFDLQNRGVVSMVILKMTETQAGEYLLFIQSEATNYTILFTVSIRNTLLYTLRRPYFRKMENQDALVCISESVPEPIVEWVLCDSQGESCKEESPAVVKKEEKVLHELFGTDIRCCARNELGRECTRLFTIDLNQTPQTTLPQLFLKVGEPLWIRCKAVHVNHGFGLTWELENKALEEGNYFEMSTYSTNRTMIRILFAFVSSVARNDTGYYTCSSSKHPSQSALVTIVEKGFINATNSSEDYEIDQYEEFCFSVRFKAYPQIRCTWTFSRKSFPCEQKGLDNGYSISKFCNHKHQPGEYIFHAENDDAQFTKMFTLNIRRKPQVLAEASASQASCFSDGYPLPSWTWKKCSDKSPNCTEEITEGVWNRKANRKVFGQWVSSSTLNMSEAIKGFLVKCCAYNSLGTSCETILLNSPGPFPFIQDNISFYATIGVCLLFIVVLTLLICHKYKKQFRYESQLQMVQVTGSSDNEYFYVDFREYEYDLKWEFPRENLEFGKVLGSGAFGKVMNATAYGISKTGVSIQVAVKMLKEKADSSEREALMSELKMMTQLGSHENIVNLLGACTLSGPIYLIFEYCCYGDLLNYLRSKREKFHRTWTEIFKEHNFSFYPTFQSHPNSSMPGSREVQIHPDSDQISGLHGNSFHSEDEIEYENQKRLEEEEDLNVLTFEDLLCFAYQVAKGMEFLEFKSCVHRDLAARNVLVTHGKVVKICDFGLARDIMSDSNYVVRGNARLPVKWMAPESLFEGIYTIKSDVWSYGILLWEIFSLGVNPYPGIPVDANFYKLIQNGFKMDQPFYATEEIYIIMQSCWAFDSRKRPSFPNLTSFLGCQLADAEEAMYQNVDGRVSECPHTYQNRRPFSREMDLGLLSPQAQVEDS
Sequence of 3-phosphoinositide-dependent protein kinase 1 (O15530 whole entry): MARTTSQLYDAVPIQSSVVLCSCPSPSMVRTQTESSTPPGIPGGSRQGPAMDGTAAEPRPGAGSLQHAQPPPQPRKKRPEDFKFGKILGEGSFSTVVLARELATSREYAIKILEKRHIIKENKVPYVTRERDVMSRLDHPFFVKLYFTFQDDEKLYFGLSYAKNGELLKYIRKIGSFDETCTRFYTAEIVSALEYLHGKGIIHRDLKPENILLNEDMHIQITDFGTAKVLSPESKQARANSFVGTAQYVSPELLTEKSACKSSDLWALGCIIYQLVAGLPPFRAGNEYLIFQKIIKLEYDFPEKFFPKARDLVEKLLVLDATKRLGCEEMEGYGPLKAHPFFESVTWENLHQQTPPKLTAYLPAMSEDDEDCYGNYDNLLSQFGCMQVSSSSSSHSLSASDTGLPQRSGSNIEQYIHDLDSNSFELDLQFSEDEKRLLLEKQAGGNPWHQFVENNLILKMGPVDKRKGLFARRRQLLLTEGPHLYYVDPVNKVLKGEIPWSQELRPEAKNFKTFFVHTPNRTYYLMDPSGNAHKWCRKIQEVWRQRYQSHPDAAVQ

**Q.** What does the source list for CC(=O)n1nc(C)c(-c2ccc(Cl)c(Cl)c2)c1N?
**A.** IC50 [1]: > 100 µM; IC50 [2]: > 100 µM; IC50 [3]: > 100 µM; inhibition [4]: inactive; IC50 [5]: > 100 µM; IC50 [6]: > 100 µM; inhibition (Mus musculus): inactive; IC50 [7]: > 100 µM; IC50 [8]: > 100 µM; IC50 [9]: > 100 µM; IC50 [10]: > 100 µM; IC50 [11]: > 100 µM; inhibition (Homo sapiens): 3.9%; IC50 [12]: > 100 µM; IC50 [13]: > 100 µM; IC50 [14]: > 100 µM; remaining at 1 µM [15]: 1%; IC50 [16]: > 100 µM; IC50 [17]: > 100 µM; logD [18]: 4.09
